Shown are actives, neighbours in structure and some others; about 4% of the full set was active somewhere.
SIRT5 block = sirtuin-5 (human) deacylase inhibition. actives 1.1% (n = 330,000). AID 652115. inhibition, % at 15 µM. Q9NXA8. Purified SirT5, succinyl-peptide AMC, trypsin-coupled fluorescence; in the data active = inhibition above about 15%; inconclusive = no clear call, values can overlap the other calls
Target sequence (Q9NXA8 whole entry, looked up): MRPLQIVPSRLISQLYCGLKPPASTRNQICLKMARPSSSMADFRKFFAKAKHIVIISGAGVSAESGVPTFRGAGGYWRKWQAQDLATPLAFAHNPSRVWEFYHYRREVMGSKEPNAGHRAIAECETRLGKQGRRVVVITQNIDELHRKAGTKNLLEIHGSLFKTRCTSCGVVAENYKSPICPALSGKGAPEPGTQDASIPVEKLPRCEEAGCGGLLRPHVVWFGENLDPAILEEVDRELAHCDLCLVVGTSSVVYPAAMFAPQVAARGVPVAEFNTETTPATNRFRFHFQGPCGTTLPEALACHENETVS
C2C12 statin = suppressors of simvastatin-induced myotoxicity in C2C12 myotubes; rescue of ATP level, % at 7.49 µM; actives 0.78% (n = 330,000); AID 602340; ATP luminescence, 48 h; scaled: DMSO 0, geranylgeraniol control 100;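 active = mean ATP rescue above about 67%, or every replicate alone reaching that limit, limit read from the data, passing the limit was not always enough; inconclusive = no clear call, values can overlap the other calls; inactive = mean under the limit and some replicate under it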;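 note: myotubes were challenged with 10 µM simvastatin during compound exposure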
FN deposit inh = fibronectin deposition inhibition; AH1F fibroblasts, Alexa488-fibronectin deposition fluorescence, overnight; actives 0.086% (n = 350,000); inhibition, % at 12.6 µM;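 active = mean inhibition across replicates of 30% or more, regardless of how many single replicates reach that level; inconclusive = mean under 30% yet at least half of replicates reach 30%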
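Material: AH1F fibroblast monolayer depositing Alexa488-labelled fibronectin into matrix / Amount: 10000 AH1F cells per well / Signal: fluorescence 485/525 nm / Medium: DMEM, 2% serum / Compound: single dose, pinned / Incubation: 1 h cell adhesion before compound, then overnight fibronectin incubation / Reagent: Alexa488-FN, 24 nM final / Read-out: inhibition of fibronectin deposition signal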
Ecoli rRNA inh = selective bacterial rRNA inhibition in E. coli; actives 1.6% (n = 350,000); GFP signal change (wild-type ribosome), % (test concentration not listed); E. coli WT GFP vs humanized-ribosome RFP mutants, fluorescence, 24 h; stronger effect = lower value; DMSO median 0, no signal -100;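 active = significant combined selectivity score with lowered wild-type GFP, culture density cut under 30%, mutant RFP and density less affected; inactive = any of these conditions unmet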
E-sel inducer = induces E-selectin expression in human endothelial cells | HUVEC E-selectin immunofluorescence imaging; normalized: neutral wells 0, TNF-alpha wells 100 | activation, % at 7.58 µM | actives 0.37% (n = 260,000) | P16581;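 active = mean E-selectin-positive cell signal at least 10% of the positive control, reached in at least 60% of replicates, without over 20% cell loss; inconclusive = no rule given, readout overlaps actives, possibly toxicity-flagged; inactive = the rest, including those meeting only one limit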
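Read-out: % PE-positive cells | Test system: HUVEC | Doses: One compound dose added by pin transfer | Buffer or medium: EGM-2 over gelatin coat | Signal: Immunofluorescence imaging | Benchmarks: TNF-alpha, DMSO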
FGF22 binding = FGF22 (human) thermal shift binding; activity (Tm shift, normalised), % at 9.99 µM; recombinant FGF22 thermal shift, SYPRO orange fluorescence; percent of sucrose octasulfate shift, DMSO zero; Q9HCT0; actives 1.5% (n = 340,000); AID 651658;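 active = mean Tm shift, scaled 0 neutral to 100 positive control, at about 1.3% or above, every replicate too, limit read from the data; inconclusive = no clear call, values can overlap the other calls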
Target sequence (Q9HCT0 whole entry, looked up): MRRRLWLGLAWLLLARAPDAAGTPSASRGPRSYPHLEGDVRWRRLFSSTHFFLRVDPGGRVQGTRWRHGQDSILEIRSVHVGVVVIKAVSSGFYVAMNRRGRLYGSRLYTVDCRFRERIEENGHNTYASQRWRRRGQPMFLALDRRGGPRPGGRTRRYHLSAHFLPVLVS
A number is an active result; . = inactive; ? = inconclusive; / = no result shown.

SMILES | SIRT5 block | C2C12 statin | FN deposit inh | Ecoli rRNA inh | E-sel inducer | FGF22 binding
CN(C)C(=O)C[C@@H]1CC[C@@H]2[C@H](COC[C@@H](O)CN2CC2CC2)O1 | . | . | . | . | . | .
Cc1ccc(NC(=O)C2CCCN(S(=O)(=O)c3cccnc3)C2)c(C)c1 (configuration not stated) | . | . | . | . | . | 44
Cc1nc(SCC(=O)N(C)C2CCCCC2)[nH]c(=O)c1Cc1ccccc1 | / | . | / | -26 | / | /
CC1=CC(C)(C)N=C(NC#N)N1 | / | 103.8 | / | / | / | /
COC(=O)C(=C/C=C/c1cccnc1)C(=O)OC | . | . | . | / | . | 43.3
Cc1c(C(=O)N2CCCCC2)oc2ccccc12 | / | . | . | . | . | 43
COc1ccc(OCc2cc(C(=O)N[C@H]3CCCCNC3=O)no2)c(Cl)c1 | . | / | . | . | / | .
Cc1cc(N2C(=O)C(O)=C(C(=O)c3cccs3)C2c2ccc(F)cc2)no1 (configuration not stated) | . | / | . | -26 | / | .
COc1ccc(C(=O)COC(=O)c2ccc(OC)c(OC)c2)cc1OC | . | / | / | . | / | /
CC(=O)Nc1cccc(NC(=O)Nc2cccc(F)c2)c1 | . | / | . | . | / | 45
Cc1ccc(CNC(=O)C2CCCN(S(=O)(=O)c3cccnc3)C2)cc1 (configuration not stated) | / | . | / | / | / | /
Cc1ccsc1/C=N/Nc1ncnc2nc[nH]c12 | . | / | . | . | . | .
CCS(=O)(=O)Nc1ccc2c(c1)C(=O)N(C)C[C@H](OC)[C@@H](C)CN(C(=O)C1CC1)[C@@H](C)CO2 | . | . | . | . | . | .
Cc1ccc(C(=O)NCC(=O)Nc2ccncc2)cc1 | . | . | / | . | . | .
C[C@H](CO)N1C[C@H](C)[C@@H](CN(C)C(=O)Nc2ccc3c(c2)OCO3)Oc2ccc(N(C)C)cc2C1=O | . | . | / | . | / | .
O=C(C[C@@H]1CC[C@H]2[C@@H](COC[C@H](O)CN2C(=O)Nc2cccc(Cl)c2)O1)NCc1ccccc1F | . | . | . | . | . | .
C[C@H]1CN([C@@H](C)CO)C(=O)c2cccc(N(C)C)c2O[C@H]1CN(C)Cc1ccc(C(=O)O)cc1 | . | . | / | . | . | .
C[C@@H]1CN([C@@H](C)CO)C(=O)c2cc(C#Cc3cccc(F)c3)cnc2O[C@H]1CN(C)CC1CCCC1 | . | / | / | . | . | .
COCCN(C(=S)Nc1ccccc1C)C(C)c1ccco1 (configuration not stated) | . | . | . | . | . | 43
Cc1ccccc1NC(=O)c1ccc(OCC(=O)Nc2ccccc2F)cc1 | . | / | . | . | . | 42.9
CCOC(=O)C1(CCCc2ccccc2)CCN(C(=O)[C@@H]2C[C@@H](C)NC(=S)N2)CC1 | . | . | . | . | / | 51.7
CNC(=O)CSc1nnc(-c2ccco2)n1-c1ccccc1 | 101 | . | . | . | / | .
C[C@H]1CCCCO[C@@H](CN(C)C(=O)C2CCCCC2)[C@@H](C)CN([C@@H](C)CO)C(=O)c2cc(NC(=O)Cc3ccccc3)ccc2O1 | . | . | / | . | . | 1.9
CCc1nc2ccccc2n1CCc1ccccc1 | . | / | . | -24.1 | . | .
Cc1[nH][nH]c(=O)c1C(c1c(C)[nH][nH]c1=O)c1cn(Cc2ccc(Cl)c(Cl)c2)c2ccccc12 | . | / | . | -30.4 | / | .
SMILES | SIRT5 block | C2C12 statin | FN deposit inh | Ecoli rRNA inh | E-sel inducer | FGF22 binding
C=CCOc1ccc(Br)cc1/C=C1\NC(=S)N(C(C)=O)C1=O | . | . | . | -32 | . | .
CNC[C@H]1Oc2c(NC(=O)c3cnccn3)cccc2C(=O)N([C@@H](C)CO)C[C@@H]1C | / | . | . | . | . | .
C[C@H]1CCCCO[C@H](CN(C)C)[C@@H](C)CN([C@@H](C)CO)C(=O)c2cc(NC(=O)Nc3ccccc3)ccc2O1 | . | . | / | . | . | .
Cc1ccc(-c2ccc(=O)n(Cc3c(F)cccc3Cl)n2)cc1 | . | . | . | -27 | . | .
CC(=O)N(C)c1ccc(NC(=O)Cc2cccc3ccccc23)cc1 | . | 122.6 | . | . | / | .
CCC[C@H]1COCCS(=O)(=O)N1Cc1ccccc1F | . | 79 | . | . | . | .
CC(C)N(C[C@H]1[C@@H](c2ccccc2)[C@@H](CO)N1CC1CC1)C(=O)C1CCC1 | . | / | . | . | . | /
C[C@@H]1CN([C@@H](C)CO)C(=O)c2cc(-c3cccc(F)c3)cnc2O[C@@H]1CN(C)S(=O)(=O)c1cccc(F)c1 | . | . | . | . | . | .
O=C(NN=Cc1ccc2c(c1)OCO2)NN=Cc1ccc2c(c1)OCO2 | . | . | . | -21 | . | .

Compound activity: PubChem, Broad Institute
